Source: ChEMBL document CHEMBL1154249, “Semisynthesis and biological evaluation of abietane-type diterpenes. Revision of the structure of rosmaquinone” (J Nat Prod, 2009)
pIC50: −log10 of the molar value. Values after ≈ are worked out from the molar mass of the structure shown.

Key:
[1] = tested on: Staphylococcus aureus; assay: Antibacterial activity against Staphylococcus aureus ATCC 6538 after 24 hrs by broth dilution assay; type: functional; conditions: Staphylococcus aureus, ATCC 6538, 24 h; read-out: MIC
[2] = tested on: Staphylococcus epidermidis; assay: Antibacterial activity against Staphylococcus epidermidis ATCC 14990 after 24 hrs by broth dilution assay; type: functional; conditions: Staphylococcus epidermidis, ATCC 14990, 24 h; read-out: MIC
Method in brief: (§1)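 Microdilution in nutrient broth at 37 °C, about (1-5) × 10^5 cfu/mL inoculum, compounds in DMSO (≤1% v/v, matched DMSO controls), in triplicate. Growth followed by OD550. Wells without visible growth after 24 h on a rotary shaker were subcultured in duplicate onto nutrient agar and colonies counted after overnight incubation. MIC is the lowest concentration inhibiting growth at 24 h.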

[3] = tested on: Bacillus subtilis; assay: Antibacterial activity against Bacillus subtilis ATCC 6051 after 24 hrs by broth dilution assay; type: functional; conditions: Bacillus subtilis, ATCC 6051, 24 h; read-out: MIC
[4] = tested on: Bacillus cereus; assay: Antibacterial activity against Bacillus cereus ATCC 21772 after 24 hrs by broth dilution assay; type: functional; conditions: Bacillus cereus, ATCC 21772, 24 h
[5] = tested on: Candida albicans; assay: Antibacterial activity against Candida albicans CECT 170 after 24 hrs by broth dilution assay; type: functional; conditions: CECT 1039, 24 h, in the assay text read “CECT 1039” for “CECT 170”
Method in brief: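 Yeast grown in Sabouraud liquid medium at 37 °C. Microdilution in triplicate, about (1-5) × 10^5 cfu/mL, DMSO ≤1% v/v with matched controls. OD550 followed. Clear wells at 24 h were plated in duplicate on Sabouraud agar and counted after overnight incubation. MIC is the lowest concentration inhibiting growth.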

[6] = tested on: Enterococcus faecalis; assay: Antibacterial activity against Enterococcus faecalis ATCC 29212 after 24 hrs by broth dilution assay; type: functional; conditions: ATCC 29212, 24 h
Method in brief: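 Microdilution in brain heart infusion broth, shaken at 37 °C, about (1-5) × 10^5 cfu/mL start, DMSO ≤1% v/v with matched controls, in triplicate. OD550 read. Clear wells at 24 h were subcultured in duplicate onto brain heart infusion agar and counted after overnight incubation. MIC is the lowest concentration giving growth inhibition.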

[7] = tested on: Mycolicibacterium smegmatis; assay: Antibacterial activity against Mycobacterium smegmatis ATCC 19420 after 48 hrs by broth dilution assay; type: functional; conditions: ATCC 19420, 48 h
Method in brief: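 Brain heart infusion broth with 0.06% Tween 80, 37 °C on a rotary shaker, inoculum about (1-5) × 10^5 cfu/mL, DMSO ≤1% v/v with matched controls, in triplicate. OD550 monitored.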

[8] = tested on: Escherichia coli; assay: Antibacterial activity against Escherichia coli ATCC 9637 after 24 hrs by broth dilution assay; type: functional; conditions: ATCC 9637, 24 h; method in brief: as §1
[9] = tested on: Proteus mirabilis; assay: Antibacterial activity against Proteus mirabilis CECT 170 after 24 hrs by broth dilution assay; type: functional; conditions: CECT 170, 24 h; method in brief: as §1
[10] = tested on: Pseudomonas aeruginosa; assay: Antibacterial activity against Pseudomonas aeruginosa AK958 after 24 hrs by broth dilution assay; type: functional; conditions: AK958, 24 h; method in brief: as §1
[11] = tested on: Salmonella; assay: Antibacterial activity against Salmonella CECT 4569 after 24 hrs by broth dilution assay; type: functional; conditions: CECT 4569, 24 h; method in brief: as §1
[12] = tested on: HeLa; assay: Cytotoxicity against human HeLa cells at lag phase of growth after 48 hrs by MTT assay; type: functional, cell-based; conditions: Homo sapiens, HeLa, 48 h; read-out: IC50
Method in brief: (§2)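 Monolayers grown in DMEM with 5% fetal calf serum and penicillin-streptomycin at 37 °C, 5% CO2. 2×10^4 cells/well in lag or log phase were exposed for 48 h to a concentration series of compounds predissolved in DMSO. MTT formazan was dissolved in DMSO and read at 550 nm. IC50 taken from the curve; three independent experiments.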

[13] = tested on: HeLa; assay: Cytotoxicity against human HeLa cells at exponential phase of growth after 48 hrs by MTT assay; type: functional, cell-based; conditions: Homo sapiens, HeLa, 48 h; read-out: IC50; method in brief: as §2
[14] = tested on: A549; assay: Cytotoxicity against human A549 cells at lag phase of growth after 48 hrs by MTT assay; type: functional, cell-based; conditions: Homo sapiens, A549, 48 h; read-out: IC50; method in brief: as §2
[15] = tested on: A549; assay: Cytotoxicity against human A549 cells at exponential phase of growth after 48 hrs by MTT assay; type: functional, cell-based; conditions: Homo sapiens, A549, 48 h; read-out: IC50; method in brief: as §2
[16] = tested on: MCF7; assay: Cytotoxicity against human MCF7 cells at lag phase of growth after 48 hrs by MTT assay; type: functional, cell-based; conditions: Homo sapiens, MCF7, 48 h; read-out: IC50; method in brief: as §2
[17] = tested on: MCF7; assay: Cytotoxicity against human […] cells at exponential phase of growth after 48 hrs by MTT assay; type: functional, cell-based; conditions: Homo sapiens, MCF7, 48 h; read-out: IC50; method in brief: as §2
[18] = tested on: Vero; assay: Cytotoxicity against african green monkey Vero cells at lag phase of growth after 48 hrs by MTT assay; type: cell-based, Chlorocebus sabaeus; conditions: Chlorocebus sabaeus, Vero, 48 h; read-out: IC50; method in brief: as §2
[19] = tested on: Vero; assay: Cytotoxicity against african green monkey Vero cells at exponential phase of growth after 48 hrs by MTT assay; type: cell-based, Chlorocebus sabaeus; conditions: Chlorocebus sabaeus, Vero, 48 h; read-out: IC50; method in brief: as §2

Row | SMILES | MIC [1] [µg/mL] | MIC [2] [µg/mL] | MIC [3] [µg/mL] | MIC [4] [µg/mL] | MIC [5] [µg/mL] | MIC [6] [µg/mL] | MIC [7] [µg/mL] | MIC [8] [µg/mL] | MIC [9] [µg/mL] | MIC [10] [µg/mL] | MIC [11] [µg/mL] | pIC50 [12] | pIC50 [13] | pIC50 [14] | pIC50 [15] | pIC50 [16] | pIC50 [17] | pIC50 [18] | pIC50 [19]
1 | CO[C@@H]1c2cc(C(C)C)c(O)c(O)c2[C@@]23CCCC(C)(C)[C@@H]2[C@@H]1OC3=O | > 40 | 20 (≈ 55.5 µM) | 20 (≈ 55.5 µM) | 20 (≈ 55.5 µM) | > 40 | > 40 | > 40 | > 40 | > 40 | > 40 | > 40 | 4.39 | < 4.22 | 4.45 | 4.29 | 4.63 | 4.39 | 4.44 | 4.47
2 | CO[C@H]1c2cc(C(C)C)c(O)c(O)c2[C@@]23CCCC(C)(C)[C@@H]2[C@@H]1OC3=O | > 40 | 20 (≈ 55.5 µM) | > 40 | 20 (≈ 55.5 µM) | > 40 | > 40 | > 40 | > 40 | > 40 | > 40 | > 40 | 4.37 | < 4.22 | 4.37 | < 4.22 | 4.43 | 4.25 | 4.37 | 4.33
3 | CC(C)c1cc2c(c(O)c1O)[C@@]13CCCC(C)(C)[C@@H]1C[C@@H]2OC3=O [CARNOSOL] | 25 (≈ 75.7 µM) | 5 (≈ 15.1 µM) | 4 (≈ 12.1 µM) | 5 (≈ 15.1 µM) | 20 (≈ 60.5 µM) | > 40 | > 40 | > 40 | > 40 | > 40 | > 40 | 4.36 | < 4.22 | < 4.22 | 4.33 | 4.39 | 4.35 | < 4.22 | 4.29
4 | CC(C)c1cc2c(c(O)c1O)[C@@]13CCCC(C)(C)[C@@H]1[C@@H](O)[C@@H]2OC3=O [ISOROSMANOL] | 40 (≈ 115 µM) | 20 (≈ 57.7 µM) | 30 (≈ 86.6 µM) | 20 (≈ 57.7 µM) | > 40 | > 40 | > 40 | > 40 | > 40 | > 40 | > 40 | < 4.22 | < 4.22 | < 4.22 | 4.34 | 4.27 | 4.44 | < 4.22 | < 4.22
5 | CC(C)c1cc2c(c(O)c1O)[C@@]13CCCC(C)(C)[C@@H]1[C@H](OC3=O)[C@H]2O [ROSMANOL] | 20 (≈ 57.7 µM) | 10 (≈ 28.9 µM) | 10 (≈ 28.9 µM) | 20 (≈ 57.7 µM) | > 40 | > 40 |  | > 40 | > 40 | > 40 | > 40 | 4.69 | 4.29 | 4.36 | 4.56 | 4.77 | 4.82 | 4.70 | 4.44
6 | CC(C)C1=CC2=C(C(=O)C1=O)[C@@]13CCCC(C)(C)[C@@H]1[C@H](OC3=O)[C@H]2O [ROSMAQUINONE] | 20 (≈ 58.1 µM) | 40 (≈ 116 µM) | 8 (≈ 23.2 µM) | 10 (≈ 29 µM) | > 40 | > 40 | > 40 | > 40 | > 40 | > 40 | > 40 | < 4.22 | < 4.22 | < 4.22 | 4.54 | 4.40 | < 4.22 | < 4.22 | < 4.22
